From paper PMC5484535 (Bioorganic & medicinal chemistry, 2016)
One block for each molecule: values may come before it.

Columns and labels:
PANC-1 = assay: Anti-proliferation in PANC-1 pancreatic cancer cells; assay type: cell-based; conditions: Homo sapiens, PANC-1, read-out: Cellular IC50s Pancreas PANC-1
SW156 = assay: Anti-proliferation in SW156 renal cell carcinoma cells; assay type: cell-based; conditions: read-out: Cellular IC50s Kidney SW156
URMC6 = assay: Anti-proliferation in URMC6 renal cell carcinoma cells; assay type: cell-based; conditions: read-out: Cellular IC50s Kidney URMC6
[1] = test system: synovial fibroblasts from an RA patient (RA2159); assay: FGF-basic secretion by TNFα-activated RA synovial fibroblasts; assay type: cell-based, human; conditions: TNFα-activated SF
How it was run: (§1)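 Primary human RA synovial fibroblasts (lot RA2159) were seeded at 1000 cells/well, grown ~24 h, then starved overnight and ~4 h in 0.1% BSA. Pooled supernatants (duplicates) were diluted 1:3 for 48-analyte Luminex measurement and iMLR modeling.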

[2] = test system: synovial fibroblasts from an RA patient (RA2159); assay: Cytokine secretion by activated RA synovial fibroblasts; assay type: cell-based, human; conditions: TNFα, IL-1α or Poly(I:C) activation
How it was run: as §1

H358 cells = assay: Anti-proliferation in H358 NSCLC cells; assay type: cell-based; conditions: 72 h, in words
How it was run: (§2)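 Cells seeded at 2000 cells/well and left 48 h before drug addition at varying doses. After 72 h incubation, viability was read by CellTiter-Glo luminescence. Growth-inhibition IC50 values were calculated from dose-response curves.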

TAK1 [3] = molecular target: T1, TAK1 (Homo sapiens, UniProt O43318); assay: Competitive pulldown of TAK1 with biotinylated probe 27 in H358 and H23 cells; assay type: cell-based; conditions: 6 h, washout, lysate + 1 μM 27; for blocking of labeling of TAK1 by 27: 10 μM compound; for labeling of TAK1 by 27 after pre-treatment of cells: 1 μM compound; for effect on labeling of TAK1 by 27: 1 or 10 μM compound
T1 sequence (O43318 1-606): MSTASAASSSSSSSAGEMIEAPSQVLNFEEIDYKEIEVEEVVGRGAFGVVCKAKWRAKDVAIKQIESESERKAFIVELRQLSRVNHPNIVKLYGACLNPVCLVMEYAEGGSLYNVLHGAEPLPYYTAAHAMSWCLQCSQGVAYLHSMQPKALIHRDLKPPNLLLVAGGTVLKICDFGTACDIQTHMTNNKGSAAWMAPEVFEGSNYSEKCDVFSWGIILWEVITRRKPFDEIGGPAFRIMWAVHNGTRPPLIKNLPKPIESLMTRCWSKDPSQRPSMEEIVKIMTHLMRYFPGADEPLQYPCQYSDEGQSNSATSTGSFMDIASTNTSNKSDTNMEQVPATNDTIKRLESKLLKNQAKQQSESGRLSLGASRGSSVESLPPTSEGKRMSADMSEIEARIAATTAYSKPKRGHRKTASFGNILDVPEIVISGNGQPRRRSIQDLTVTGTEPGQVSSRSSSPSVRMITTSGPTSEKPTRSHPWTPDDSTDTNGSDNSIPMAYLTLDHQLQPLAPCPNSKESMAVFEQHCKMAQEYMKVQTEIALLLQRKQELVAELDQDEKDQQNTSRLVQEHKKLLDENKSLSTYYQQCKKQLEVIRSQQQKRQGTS
How it was run: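 H358 and H23 NSCLC cells (KRAS G12C) were exposed to test compound at 1 or 10 μM for 6 h. Drug medium was removed, and cells were rinsed twice with cold PBS and lysed in MPER buffer. Lysates were incubated overnight at 4 °C with 1 μM biotinylated probe and pulled down on streptavidin beads. Recovered TAK1 was detected by immunoblotting.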

KRAS^G12D Ba/F3 cells = assay: Anti-proliferation in KRAS^G12D Ba/F3 cells; assay type: cell-based; conditions: 2 vs 8, 25 vs 26
H23 cells = assay: Anti-proliferation in H23 NSCLC cells; assay type: cell-based; conditions: 72 h, in words
How it was run: as §2

[4] = test system: synovial fibroblasts from an RA patient (RA2159); conditions: TNFα but not IL-1α or Poly(I:C) ref 24; cited from earlier work
panel of 456 kinases = assay: KinomeScan ATP-site competition binding panel; conditions: 1 and 10 μM
MAP2K6 = molecular target: T2, MAP2K6 (Homo sapiens, UniProt P52564); assay: KiNativ live-cell profiling in SK-CO-1 cells; assay type: binding; conditions: read-out: Inhibition (%) MAP2K6
T2 sequence (P52564 1-334): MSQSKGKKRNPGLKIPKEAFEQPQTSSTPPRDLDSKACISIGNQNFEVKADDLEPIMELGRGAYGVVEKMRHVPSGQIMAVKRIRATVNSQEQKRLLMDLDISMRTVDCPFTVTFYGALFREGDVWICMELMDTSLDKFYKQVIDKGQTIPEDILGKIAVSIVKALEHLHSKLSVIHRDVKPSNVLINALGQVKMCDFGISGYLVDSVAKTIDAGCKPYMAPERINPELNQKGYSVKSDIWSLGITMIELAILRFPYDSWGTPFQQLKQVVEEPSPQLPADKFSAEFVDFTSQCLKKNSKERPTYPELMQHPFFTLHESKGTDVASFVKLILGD

ZAP70 = molecular target: T3, ZAP70 (Homo sapiens, UniProt P43403); assay: KiNativ live-cell profiling in SK-CO-1 cells; assay type: binding; conditions: read-out: Inhibition (%) ZAP70
T3 sequence (P43403 1-619): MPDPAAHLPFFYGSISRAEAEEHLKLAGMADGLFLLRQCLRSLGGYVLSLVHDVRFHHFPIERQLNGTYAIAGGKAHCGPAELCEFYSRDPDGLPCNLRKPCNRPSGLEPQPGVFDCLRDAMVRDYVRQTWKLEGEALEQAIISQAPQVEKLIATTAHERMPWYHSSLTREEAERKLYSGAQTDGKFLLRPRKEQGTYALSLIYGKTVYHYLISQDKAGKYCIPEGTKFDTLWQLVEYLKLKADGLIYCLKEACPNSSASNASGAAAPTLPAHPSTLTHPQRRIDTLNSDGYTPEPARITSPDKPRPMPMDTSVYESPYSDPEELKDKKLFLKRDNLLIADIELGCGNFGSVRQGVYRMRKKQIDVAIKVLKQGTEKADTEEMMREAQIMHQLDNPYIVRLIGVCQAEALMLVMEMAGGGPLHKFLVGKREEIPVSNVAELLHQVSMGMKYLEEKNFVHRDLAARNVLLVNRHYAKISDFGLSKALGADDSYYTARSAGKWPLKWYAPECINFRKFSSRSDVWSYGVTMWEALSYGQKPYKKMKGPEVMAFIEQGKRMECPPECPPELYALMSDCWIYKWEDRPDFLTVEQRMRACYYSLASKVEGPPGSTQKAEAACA

[5] = test system: SW620, SK-CO-1, PANC-1, AsPc-1, SW156, URMC6; assay: Anti-proliferation across six colon, pancreas and kidney cancer lines; assay type: cell-based; conditions: read-out: IC50 values against all lines except PANC-1
TAK1 [6] = molecular target: T1, TAK1; assay: KiNativ live-cell profiling in SK-CO-1 cells; assay type: binding; conditions: 1 μM
MAP2K5 = molecular target: T4, MAP2K5 (Homo sapiens, UniProt Q13163); assay: KiNativ live-cell profiling in SK-CO-1 cells; assay type: binding; conditions: read-out: Inhibition (%) MAP2K5
T4 sequence (Q13163 1-448): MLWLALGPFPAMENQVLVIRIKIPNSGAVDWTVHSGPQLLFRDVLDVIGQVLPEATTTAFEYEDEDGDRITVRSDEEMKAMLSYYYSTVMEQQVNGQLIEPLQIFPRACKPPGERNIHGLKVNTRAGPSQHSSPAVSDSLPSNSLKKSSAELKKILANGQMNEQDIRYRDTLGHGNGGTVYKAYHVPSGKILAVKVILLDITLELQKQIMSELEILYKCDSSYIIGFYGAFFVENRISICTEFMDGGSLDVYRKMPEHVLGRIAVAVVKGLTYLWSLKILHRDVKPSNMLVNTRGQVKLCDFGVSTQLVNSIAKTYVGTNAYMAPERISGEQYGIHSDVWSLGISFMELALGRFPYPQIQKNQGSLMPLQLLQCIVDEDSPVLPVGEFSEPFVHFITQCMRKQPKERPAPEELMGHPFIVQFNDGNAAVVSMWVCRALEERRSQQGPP

ARAF = molecular target: T5, ARAF (Homo sapiens, UniProt P10398); assay: KiNativ live-cell profiling in SK-CO-1 cells; assay type: binding; conditions: read-out: Inhibition (%) ARAF
T5 sequence (P10398 1-606): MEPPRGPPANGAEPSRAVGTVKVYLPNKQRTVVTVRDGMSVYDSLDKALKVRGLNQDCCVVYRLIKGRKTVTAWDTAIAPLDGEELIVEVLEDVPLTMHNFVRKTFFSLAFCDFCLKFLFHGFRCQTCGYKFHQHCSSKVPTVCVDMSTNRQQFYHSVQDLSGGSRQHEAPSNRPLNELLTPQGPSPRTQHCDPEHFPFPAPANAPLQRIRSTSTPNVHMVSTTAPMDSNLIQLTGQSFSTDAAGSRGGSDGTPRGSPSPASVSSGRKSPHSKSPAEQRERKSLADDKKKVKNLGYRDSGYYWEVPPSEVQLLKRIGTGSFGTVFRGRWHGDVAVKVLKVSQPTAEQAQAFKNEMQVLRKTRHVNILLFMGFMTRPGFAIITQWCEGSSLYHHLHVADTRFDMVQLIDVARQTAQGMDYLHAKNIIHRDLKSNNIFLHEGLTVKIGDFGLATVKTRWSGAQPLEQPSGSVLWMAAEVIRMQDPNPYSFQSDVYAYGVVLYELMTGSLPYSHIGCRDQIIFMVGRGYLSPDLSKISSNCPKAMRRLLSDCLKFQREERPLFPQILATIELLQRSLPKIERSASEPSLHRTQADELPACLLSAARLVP

Structure (SMILES): Cn1cnc2c(F)c(Nc3ccc(Br)cc3Cl)c(C(=O)NOCCO)cc21 [AZD]
IC50 (PANC-1): > 100 µM
IC50 (SW156): > 100 µM
IC50 (URMC6): > 100 µM

Structure (SMILES): CC(C)Nc1cc(-c2c[nH]c(C(=O)N[C@H](CO)c3cccc(Cl)c3)c2)c(Cl)cn1 [BVD]
IC50 (PANC-1): > 100 µM
IC50 (URMC6): > 100 µM

Structure (SMILES): COc1cc(O)c2c(c1)/C=C/C[C@H](O)[C@H](O)C(=O)/C=C\C[C@H](C)OC2=O [Compound 5Z7, 5Z-7-oxozeaenol, reference compound]
secretion of FGF-basic in SF activated by TNFα [4]: elevated secretion of fibroblast growth factor-basic
normalization of induced cytokine secretion ([2]; 0.6 μM): fully normalizing induced cytokine secretion
labeling of TAK1 by 27 after pre-treatment of cells (TAK1 [3]): did not label TAK1
KinomeScan inhibition score (panel of 456 kinases): strong inhibition score against many kinases other than TAK1

Structure (SMILES): CN1CCN(c2ccc(Nc3ncc(Cl)c(Nc4ccccc4NC(=O)CCl)n3)cc2)CC1 [Compound 10]
anti-proliferative effect, H358 (H358 cells): potent against both lines at very low concentrations
blocking of labeling of TAK1 by 27 (TAK1 [3]): only partially blocked labeling of TAK1
anti-proliferative effect, H23 (H23 cells): potent against both lines at very low concentrations

Structure (SMILES): C=CC(=O)Oc1ccccc1Nc1nc(Nc2cccc(N3CCOCC3)c2)ncc1Cl [Compound 20]
blocking of labeling of TAK1 by 27 (TAK1 [3]): only partially blocked labeling of TAK1

Structure (SMILES): C=CC(=O)Nc1ccccc1Oc1nc(Nc2cnn(C(F)F)c2)ncc1Cl [Compound 23]
blocking of labeling of TAK1 by 27 (TAK1 [3]): only partially blocked labeling of TAK1

Structure (SMILES): C=CC(=O)Nc1ccccc1Oc1nc(Nc2cnn(CCOC)c2)ncc1Cl [Compound 25]
binding to TAK1 in KiNativ assay (TAK1 [6]): could not detect binding to TAK1
inhibition at 1 µM (MAP2K6): -21.6%
normalization of induced cytokine secretion ([2]; 3 μM): normalized cytokine secretion
blocking of labeling of TAK1 by 27 (TAK1 [3]): only partially blocked labeling of TAK1
inhibition at 1 µM (MAP2K5): -59.6%
inhibition at 1 µM (ARAF): -15.8%

Structure (SMILES): CCC(=O)Nc1ccccc1Oc1nc(Nc2cnn(CCOC)c2)ncc1Cl [Compound 26]
IC50 (PANC-1): > 100 µM
normalization of induced cytokine secretion ([2]; 3 μM): virtually inactive
effect on labeling of TAK1 by 27 (TAK1 [3]): did not have a measurable effect
IC50 (SW156): > 100 µM

Structure (SMILES): CCN1CCN(Cc2ccc(NC(=O)c3ccc(C)c(Oc4ccnc5[nH]ccc45)c3)cc2C(F)(F)F)CC1 [NG25, reference compound]
normalization of induced cytokine secretion ([2]; 3 μM): normalized cytokine secretion
anti-proliferative effect, H358 (H358 cells): insufficient to block proliferation at concentrations lower than 5 μM
effect on labeling of TAK1 by 27 (TAK1 [3]): inhibited TAK1 in an irreversible manner
anti-proliferative effect, H23 (H23 cells): insufficient to block proliferation at concentrations lower than 5 μM

Continued, in another order:

potentiation of FGF-basic secretion induced by TNFα [1]: potentiated FGF-basic secretion
blocking of labeling of TAK1 by 27 (TAK1 [3]): only partially blocked labeling of TAK1
Structure (SMILES): C=CC(=O)Nc1ccccc1Oc1nc(Nc2ccc(N3CCN(C)CC3)cc2)ncc1Cl [Compound 2]
normalization of induced cytokine secretion ([2]; 3 μM): normalized cytokine secretion
anti-proliferative effect, H358 (H358 cells): potent against both lines at very low concentrations
fold more potent than non-covalent counterpart against KRAS^G12D Ba/F3 cells (KRAS^G12D Ba/F3 cells): approximately 6 fold
anti-proliferative effect, H23 (H23 cells): potent against both lines at very low concentrations

inhibition at 1 µM (MAP2K6): -43.1%
potentiation of FGF-basic secretion induced by TNFα [1]: potentiated FGF-basic secretion
labeling of TAK1 by 27 after pre-treatment of cells (TAK1 [3]): did not label TAK1
inhibition at 1 µM (ZAP70): -26.6%
IC50 [5]: 29 to 83 nM
Structure (SMILES): C=CC(=O)Nc1ccccc1Nc1nc(Nc2ccc(N3CCN(C)CC3)cc2)ncc1Cl [Compound 5]
normalization of induced cytokine secretion ([2]; 0.6 μM): fully normalizing induced cytokine secretion
anti-proliferative effect, H358 (H358 cells): potent against both lines at very low concentrations
anti-proliferative effect, H23 (H23 cells): potent against both lines at very low concentrations

effect on labeling of TAK1 by 27 (TAK1 [3]): did not have a measurable effect
Structure (SMILES): CCC(=O)Nc1ccccc1Oc1nc(Nc2ccc(N3CCN(C)CC3)cc2)ncc1Cl [Compound 8]
normalization of induced cytokine secretion ([2]; 3 μM): virtually inactive

effect on labeling of TAK1 by 27 (TAK1 [3]): did not have a measurable effect
Structure (SMILES): CCC(=O)Nc1ccccc1Nc1nc(Nc2ccc(N3CCN(C)CC3)cc2)ncc1Cl [Compound 9]
